Measurements reported in PMC2926617 (Nucleic Acids Research, 2010).
Entries after “also recorded” stand apart in the source; their conditions may differ.

T1: CarS (Myxococcus xanthus, UniProt Q06911)
T1 sequence (Q06911 1-111): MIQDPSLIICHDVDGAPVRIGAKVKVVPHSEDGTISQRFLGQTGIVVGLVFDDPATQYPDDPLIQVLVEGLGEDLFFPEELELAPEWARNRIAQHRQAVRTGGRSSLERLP

T2: CarS1 (Myxococcus xanthus, UniProt Q06911)
T2 sequence (Q06911 1-86): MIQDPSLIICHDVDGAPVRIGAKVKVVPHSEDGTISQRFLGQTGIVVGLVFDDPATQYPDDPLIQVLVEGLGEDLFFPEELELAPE


Experiments:
CarS [1] = target: T1, CarS; experiment: Yeast two-hybrid interaction with CarS; format: cell-based; settings: not shown
In short: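 Yeast EGY48 carrying lacZ reporter pSH18-34 was cotransformed (lithium acetate) with LexA–CarA and B42–CarS or variant fusions. Equal-density cultures were spotted on galactose or glucose (basal fusion expression) plates with leucine, grown 1 day at 30°C, then overlaid with X-Gal agarose for 2–3 h (Gal) or ≥7 h (Glu). Interaction was scored by blue colour; single-hybrid cells served as controls.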

CarS [2] = target: T1, CarS; experiment: ITC titration with CarS; format: binding; settings: ITC
CarS(F77A) = experiment: ITC titration with CarS; format: binding, Myxococcus xanthus; settings: pH 7.5
In short: (§1)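 ITC in 100 mM NaCl, 50 mM phosphate pH 7.5, 2 mM β-mercaptoethanol, 0.05% sodium azide; samples were dialysed or dissolved in this buffer and degassed. Cell held 20 µM CarANt or peptide, titrated with 30 injections of 0.22 mM CarS variant, stirring 300 rpm. Heat of dilution was subtracted using buffer controls. Data were fit to a single-site model; at least two independent titrations.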

CarS(D52A/D53A) = experiment: ITC titration with CarS; format: binding, Myxococcus xanthus; settings: pH 7.5
In short: as §1

CarS1 [3] = target: T2, CarS1; experiment: Far-UV CD spectroscopy with CarS1; settings: 1:1 molar ratio with CarS1, 25°C, 100 mM KF, 7.5 mM phosphate pH 7.5
In short: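 Far-UV CD at 25°C, 10–20 µM samples in 100 mM KF, 7.5 mM phosphate pH 7.5, three scans averaged, 0.2-nm steps. Peptide (18 µM) or CarANt (11 µM) was measured alone and mixed 1:1 with CarS1. The read-out was molar ellipticity difference between the mixture and CarS1 alone.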

CarS [4] = target: T1, CarS; experiment: Far-UV CD spectroscopy with CarS; settings: 25°C, 100 mM KF, 7.5 mM phosphate pH 7.5
In short: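 Far-UV CD was recorded at 25°C in 0.2-nm steps (adaptive sampling) with 2-nm slit width, averaging three scans. Samples were 10–20 µM protein, peptide or 1:1 mixture in 100 mM KF, 7.5 mM phosphate pH 7.5. The instrument was calibrated with (+)-10-camphorsulfonic acid.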

[5] = Analytical gel filtration of pure proteins; format: physicochemical; settings: Superdex200, 50 mM phosphate pH 7.5, 2 mM β-mercaptoethanol
In short: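 Superdex200 analytical size-exclusion HPLC in 50 mM phosphate pH 7.5, 2 mM β-mercaptoethanol and the required NaCl. Samples were 10–50 µM pure protein, or CarNt or CarHNt mixed with CarS or variant at equivalent concentrations. Flow was 0.4 ml/min with detection at 280, 235 and 220 nm. Peak fractions were identified by SDS–PAGE. Mr was taken from elution volume via log Mr = 7.64 – 0.209 Ve.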

CarS1 [6] = target: T2, CarS1; experiment: NMR chemical shift mapping on labeled H6CarS1; format: binding; settings: ^15N, ^13C-H6CarS1 0.10–0.25 mM titrated with unlabeled CarANt, P01 or P02, 25°C or 45°C

Row | Molecule | Two-hybrid interaction with CarS (CarS [1]) | KD relative to P01 and P02 (CarS [2]) | N (binding stoichiometry) (CarS [2]; CarS, 25 °C, pH 7.5, 100 mM NaCl, 50 mM phosphate, 2 mM β-mercaptoethanol, 0.05% sodium azide, 20 µM CarANt or peptide titrated with 0.22 mM CarS, average of at least two independent titrations) | ΔH (CarS [2]; CarS, 25 °C, pH 7.5, 100 mM NaCl, 50 mM phosphate, average of at least two independent titrations) [kcalmol^−1] | Kd (CarS [2]; CarS, 25 °C, pH 7.5, 100 mM NaCl, 50 mM phosphate, single-site binding model, average of at least two independent titrations) [nM] | ITC heat change / binding (CarS(F77A)) | ITC heat change / binding (CarS(D52A/D53A)) | Far-UV CD change / helix content in presence of CarS1 (CarS1 [3]) | Far-UV CD change in presence of CarS (CarS [4]) | Apparent Mr of pure protein [5] [kDa] | Chemical shift perturbations of labeled H6CarS1 (CarS1 [6])
1 | R27A variant of whole CarH (protein) MAERTYRINIAAELAGVRVELIRAWEARYGVLTPRRTPAGYRAYTDRDVAVLKQLKRLTDEGVAISEAAKLLPQLMEGLEAEVAGRGASQDARPHAETWRESMLAATQAYDQPRVSDVLDEVLAALPPLKAFDEVLAPLLCDVGERWESGTLTVAQEHLVSQMVRARLVSLLHAAPLGRHRHGVLACFPEEEHEMGLLGAALRLRHLGVRVTLLGQRVPAEDLGRAVLALRPDFVGLSTVASRSAEDFEDTLTRLRQALPRGLPVWVGGAAARSHQAVCERLAVHVFQGEEDWDRLAGT | lack of interaction with CarS |  |  |  |  |  |  |  |  |  | 
2 | CarANt: the highly basic and autonomously folded N-terminal DNA-binding domain of CarA (protein, left off: H6, end not stated, cleaved) MTLRIRTIARMTGIREATLRAWERRYGFPRPLRSEGNNYRVYSREEVEAVRRVARLIQEEGLSVSEAIAQVKTEPPRE |  | over an order of magnitude lower | 0.94 ± 0.01 | −9.24 ± 0.02 | ~10 | could not be detected; also recorded: ^aHeat changes were negligible or undetected for the following titrations: (i) CarANt or P01 with CarS(F77A) or CarS(D52A/D53A); (ii) P03 with CarS or CarS1; (iii) TtP01 with CarS (for details on peptides P01, P02, P03, CHP01 and TtP01, see Figures 3A and 4A, and text) | could not be detected; also recorded: ^aHeat changes were negligible or undetected for the following titrations: (i) CarANt or P01 with CarS(F77A) or CarS(D52A/D53A); (ii) P03 with CarS or CarS1; (iii) TtP01 with CarS (for details on peptides P01, P02, P03, CHP01 and TtP01, see Figures 3A and 4A, and text) | no significant change | in a manner similar to CarS1 | 9.6 | significant perturbations for the methyl cross-peaks of V26, L63, L75, L81 (Figure 1C) and I64
